# Source: ChEMBL document CHEMBL3407346, “Design, synthesis, and biological evaluation of sulfonyl acrylonitriles as novel inhibitors of cancer metastasis and spread” (J Med Chem, 2015)
# pEC50: −log10 of the molar value. Active and inactive are the calls of the source. The rule behind the calls is not given here.
# Experiments:
# [1] = Cytotoxicity against human BxPC3 cells co-cultured with human mesothelial cells at 10 uM after 4 hrs by firefly luciferase assay relative to control; assay type: functional, BXPC-3
# Procedure, shortened: (§1)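 Co-culture of luciferase-transduced cancer cells (puromycin/G418-selected retroviral pLuc) with confluent human mesothelial monolayers. Suspended cancer cells plus 10 µM compound (final) or DMSO were overlaid for 4 h. Non-adherent cells were washed off and surviving adherent cells quantified by firefly luciferase luminescence. Efficacy = treated/DMSO luminescence ratio; mean±SEM, n=3.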
# [2] = Cytotoxicity against human SU86 cells co-cultured with human mesothelial cells at 10 uM after 4 hrs by firefly luciferase assay relative to control; assay type: functional; procedure, shortened: as §1
# A2780 [3] = test: Cytotoxicity against human A2780 cells co-cultured with human mesothelial cells at 10 uM after 4 hrs by firefly luciferase assay relative to control; assay type: functional; procedure, shortened: as §1
# [4] = Cytotoxicity against human SU86 cells co-cultured with human mesothelial cells after 4 hrs by firefly luciferase assay relative to control; assay type: functional, cell-based
# Procedure, shortened: (§2)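 Luciferase-expressing cancer cells in suspension were treated with a series of compound concentrations or DMSO, overlaid on confluent human mesothelial monolayers for 4 h, and washed to remove non-adherent cells. Surviving adherent cells were read by luciferase luminescence relative to vehicle, and EC50 was derived from the concentration series.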
# [5] = Antimetastatic activity against human MIAPaCa2 cells xenografted in ip dosed Ncr-Nu/Nu mouse assessed as local recurrence administered on day 1, 3, 5, 7 and measured after 8 weeks by fluorescent imaging analysis (reference value: 60%); assay type: functional, MIA PaCa-2
# Procedure, shortened: (§3)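 Orthotopic pancreatic model in male NCr-Nu/Nu nude mice, 6-8 wk old. 1×10⁶ RFP-expressing MiaPaCa-2 cells in soluble ECM were injected into the pancreatic tail. Tumour resected with distal pancreatectomy, with no residual disease confirmed by intraoperative RFP imaging. Compound or vehicle (4:1 PEG400:EtOH) given IP at surgery and on days 3, 5 and 7. Local and metastatic recurrence scored by fluorescent imaging after 8 weeks.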
# [6] = Antimetastatic activity against human MIAPaCa2 cells xenografted in ip dosed Ncr-Nu/Nu mouse assessed as total recurrence administered on day 1, 3, 5, 7 and measured after 8 weeks by fluorescent imaging analysis (reference value: 67%); assay type: functional, MIA PaCa-2; procedure, shortened: as §3
# [7] = Cytotoxicity against human SKOV3 cells co-cultured with human mesothelial cells at 10 uM after 4 hrs by firefly luciferase assay relative to control; assay type: functional, SK-OV-3; procedure, shortened: as §1
# [8] = Cytotoxicity against human BxPC3 cells co-cultured with human mesothelial cells after 4 hrs by firefly luciferase assay relative to control; assay type: functional, cell-based; details: BXPC-3, 4 h; procedure, shortened: as §2
# [9] = Cytotoxicity against human SKOV3 cells co-cultured with human mesothelial cells after 4 hrs by firefly luciferase assay relative to control; assay type: functional, cell-based; details: SK-OV-3, 4 h; procedure, shortened: as §2
# [10] = Antitumor activity against human MIAPaCa2 cells xenografted in ip dosed Ncr-Nu/Nu mouse assessed as metastases administered on day 1, 3, 5, 7 and measured after 8 weeks by fluorescent imaging analysis (reference value: 40%); assay type: functional, MIA PaCa-2; procedure, shortened: as §3
# A2780 [11] = test: Cytotoxicity against human A2780 cells co-cultured with human mesothelial cells after 4 hrs by firefly luciferase assay relative to control; assay type: functional, cell-based; details: A2780, 4 h; procedure, shortened: as §2
# A2780 [12] = test: Induction of apoptosis in human A2780 cells assessed as increased cellular levels of cleaved caspase 3 at 5 uM after 4 hrs by immunoblot analysis; assay type: functional, cell-based
# Procedure, shortened: (§4)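 A2780 cells were suspended and allowed to adhere for 4 h with DMSO or test compound (5 µM in DMSO). Cells were collected and lysed, lysates normalised for total protein, and cleaved PARP and cleaved caspase 3 detected by immunoblot with actin as loading control. A sulfide analog served as negative control.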
# Mus musculus [13] = test: Toxicity in athymic nu/nu mouse xenografted with human SKOV3 cells assessed as weight loss at 5 mg/kg, ip administered thrice a week for 14 days; assay type: organism-based, SK-OV-3; parameters: dose 5 mg/kg, route intraperitoneal; details: in vivo, 336 h
# HT-29 [14] = test: Induction of apoptosis in human HT-29 cells using compound pre-mixed with NAC; assay type: functional, cell-based
# A2780 [15] = test: Induction of apoptosis in human A2780 cells assessed as increased cellular levels of cleaved PARP at 5 uM after 4 hrs by immunoblot analysis; assay type: functional, cell-based; procedure, shortened: as §4
# HT-29 [16] = test: Reduction of cellular GSH level in human HT-29 cells incubated for 30 mins followed by co-culturing with human mesothelial cells measured after 5 hrs by […]; assay type: functional, cell-based
# A2780 [17] = test: Inhibition of peritoneal carcinomatosis of human A2780 cells in athymic nu/nu mouse at 5 mg/kg, ip administered thrice a week for 14 days by luciferase reporter assay relative to vehicle-treated control; assay type: functional, organism-based; parameters: dose 5 mg/kg
# Procedure, shortened: (§5)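 Athymic female nu/nu mice, 5 weeks old, received 5 mg/kg compound or vehicle (80% PEG400:20% ethanol) IP 4 h before IP injection of 1.5×10⁶ A2780-luc or 2×10⁶ SKOV3-luc cells, n=7 per arm. Dosing continued IP three times a week for 14 days. Tumour burden was imaged weekly by abdominal bioluminescence after IP D-luciferin/ketamine/xylazine; mean±SEM, unpaired t-test vs vehicle.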
# HT-29 [18] = test: Induction of apoptosis in human HT-29 cells at 10 uM incubated for 30 mins followed by coculturing with human mesothelial cells for 5 hrs by firefly luciferase assay in presence of NAC; assay type: functional, cell-based
# Procedure, shortened: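 Firefly luciferase-expressing HT-29 cells were incubated 30 min with compound plus vehicle (water) or 680 µM N-acetylcysteine, trypsin-suspended, and co-cultured 5 h on human mesothelial monolayers with compound and NAC. Surviving adherent cells were detected by luciferase luminescence; mean light output ±SEM.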
# SK-OV-3 = test: Inhibition of peritoneal carcinomatosis of human SKOV3 cells in athymic nu/nu mouse at 5 mg/kg, ip administered thrice a week for 14 days by luciferase reporter assay relative to vehicle-treated control; assay type: functional, organism-based; parameters: dose 5 mg/kg; procedure, shortened: as §5
# Mus musculus [19] = test: Toxicity in athymic nu/nu mouse xenografted with human A2780 cells assessed as weight loss at 5 mg/kg, ip administered thrice a week for 14 days; assay type: organism-based; parameters: dose 5 mg/kg, route intraperitoneal; details: in vivo, 336 h
# [20] = Glutathione reactivity assessed as reduction in detectable GSH level by Ellman's reagent-based assay
# Procedure, shortened: (§6)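 Glutathione was measured with a commercial kit per the manufacturer's instructions, with TNB production rate proportional to GSH. Cell-free GSH was tested with compounds, and HT-29 luciferase cell lysates were assayed after compound exposure.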
# HT-29 [21] = test: Reduction of cellular GSH level in human HT-29 cells after 24 hrs by […]; assay type: functional, cell-based; procedure, shortened: as §6
# HT-29 [22] = test: Cytotoxicity against human HT-29 cells co-cultured with human mesothelial cells at 50 to 200 uM preincubated for 24 hrs followed by co-culturing measured after 4 hrs by firefly luciferase assay relative to control; assay type: functional, cell-based; details: in the assay text read “after 5 hrs” for “after 4 hrs”
# Procedure, shortened: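 Luciferase-expressing HT-29 cells were pretreated 24 h with water or various BSO concentrations, trypsin-suspended, then overlaid on confluent human mesothelial monolayers with compound and BSO for 5 h. Non-adherent cells were washed off and survivors read by luciferase luminescence.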
SMILES,Ratio [1],Ratio [2],Ratio (A2780 [3]),pEC50 [4],Activity [5] [%],Activity [6] [%],Ratio [7],pEC50 [8],pEC50 [9],Activity [10] [%],pEC50 (A2780 [11]),Activity (A2780 [12]),Activity (Mus musculus [13]),Activity (A2780 [15]),inhibition (A2780 [17]),inhibition (SK-OV-3),Activity (Mus musculus [19]),further results
CC(C)(c1ccc(S(=O)(=O)/C=C/C#N)cc1)c1nnc(-c2ccccc2)o1,0.24,0.45,0.06,5.21,45,45,0.25,5.51,5.24,0,5.59,,,,,,,
CC(C)(C)c1ccc(S(=O)(=O)/C=C/C#N)cc1 [BAY-11-7085],0.07,0.13,0.04,5.23,31,38,0.32,5.46,5.30,31,5.59,Active,Non-toxic,Active,Active,Active,Non-toxic,Activity (HT-29 [14]): inactive; Activity (HT-29 [16]): Active; Activity (HT-29 [18]): inactive; Activity [20]: Active
CCCCS(=N)(=O)CC[C@H](N)C(=O)O (some centres not stated),,,,,,,,,,,,,,,,,,Activity (HT-29 [21]): Active; Activity (HT-29 [22]): inactive
Cc1ccc2oc(C(C)(C)c3ccc(S(=O)(=O)/C=C/C#N)cc3)nc2c1,0.09,0.2,0.1,5.14,40,50,0.17,5.46,5.25,10,5.68,,,,,,,
CC(C)(C)c1cc(S(=O)(=O)/C=C/C#N)ccc1OCC(=O)NC1CCCCC1,0.09,0.21,0.01,5.18,,,0.19,5.47,5.21,,5.59,Active,Non-toxic,Active,Active,Active,Non-toxic,
CC(C)(c1ccc(S(=O)(=O)/C=C/C#N)cc1)c1nc2ccccc2o1,0.24,0.29,0.01,5.19,,,0.17,5.51,5.27,,5.66,Active,Non-toxic,Active,Active,Active,Non-toxic,
N#C/C=C/S(=O)(=O)c1ccc(C2(C(=O)NC3CCCCC3)CCC2)cc1,0.18,0.32,0.09,5.10,30,40,0.33,5.44,5.13,20,5.51,Active,Non-toxic,Active,Active,Active,Non-toxic,
CC(C)(C(=O)NCc1ccccc1)c1ccc(S(=O)(=O)/C=C/C#N)cc1,0.16,0.21,0.1,5.13,6,6,0.52,5.43,5.06,6,5.52,Active,Non-toxic,Active,Active,Active,Non-toxic,
